# Assay results from different studies.
# Lines come from different studies, so protocols differ.
# IGF1R: Insulin-like growth factor 1 receptor (IGF1R, Homo sapiens, UniProt P08069)
Structure (SMILES),target,test,setting,measurement,result
CN1CC(Oc2cnc(C#N)cc2-c2ccn3nc(NC(=O)C4CC4)cc3c2)C1,IGF1R,"enzyme activity, inhibitor",1 µM,inhibition,9%
COc1ccc(Cl)cc1NC(=O)Nc1cc(C)nc2ccccc12,IGF1R,cell-free assay,0.5 µM,remaining signal,94.9%
C=CC(=O)Nc1cc(Nc2nccc(Nc3cc(Cl)c(F)cc3C(C)(C)O)n2)c(OC)cc1N1CC[C@@H](N(C)C)C1,IGF1R,"enzyme activity, inhibitor",1 µM,inhibition,35%
COc1cc2ncnc(Nc3ccc(Oc4ccccc4)cc3C)c2cc1OC,IGF1R,"enzyme activity, inhibitor",1 µM,inhibition,1%
CCS(=O)(=O)c1cc2cc(C[C@@](O)(CC(C)(C)c3ccc(F)cc3C(N)=O)C(F)(F)F)[nH]c2cn1,IGF1R,"cell-free assay, competition with immobilised ligand",1 µM,remaining binding,100%
COc1cc(Nc2c(C#N)cnc3cc(OCCCN4CCN(C)CC4)c(OC)cc23)c(Cl)cc1Cl,IGF1R,cell-free assay,0.5 µM,remaining signal,91.5%
Cc1ccc(NC(=O)c2ccc(C)c(C(F)(F)F)c2)cc1C#Cc1nn(C2CCC(O)CC2)c2ncnc(N)c12 (stereo not drawn),IGF1R,cell-free assay,10 µM,remaining signal,66%
Cc1c(NC(=O)c2cc(C(N)=O)nc3cc(F)ccc23)c(C(F)(F)F)nn1Cc1ccc(C#N)cc1,IGF1R,"cell-free assay, competition with immobilised ligand",1 µM,remaining binding,100%
CNc1cccc2cc(C(=O)Nc3ccc(C(=O)O)cc3)c(=O)[nH]c12,IGF1R,"enzyme activity, inhibitor",10 µM,inhibition,5.2%
CS(=O)(=O)Nc1cccc(-c2csc(NC(=O)CSc3nc4nccnc4c(=O)n3CCc3ccccc3)n2)c1,IGF1R,"enzyme activity, inhibitor",10 µM,inhibition,5%
Cc1cc(NC(=O)c2cccc3cc(-c4cccc5[nH]nc(N)c45)ccc23)ccc1F,"Insulin-like growth factor 1 receptor, phosphorylated (IGF1R, Homo sapiens, UniProt P08069)","enzyme activity, inhibitor",0.1 µM,activity vs control,100%
CNCc1ccc(-c2cc(-c3nc(-c4ccc(S(=O)(=O)C(C)C)cc4)cnc3N)on2)cc1,IGF1R,"enzyme activity, inhibitor",0.4 µM,inhibition,0%
Cc1ccc(C(=O)NCc2ccsc2)cc1C#Cc1cn(C(C)C)c2ncnc(N)c12,IGF1R,"enzyme activity, inhibitor",1 µM,activity vs control,75%
CN(C)C(=O)Cn1cc(-c2nc(C3(c4ccc(-c5cnc(N)nc5)cc4)CC3)no2)cn1,IGF1R,"cell-free assay, competition with immobilised ligand",1 µM,remaining binding,85%
CCN(CC)CCNC(=O)c1c(C)[nH]c(/C=C2\C(=O)Nc3ccc(F)cc32)c1C,IGF1R,"enzyme activity, inhibitor",10 µM,inhibition,81%
C[C@@H](c1cccc(C#N)c1)n1cc(Cl)cc(C(N)=O)c1=N,IGF1R,"cell-free assay, competition with immobilised ligand",1 µM,remaining binding,96%
COc1cc(/C=C/C(=O)CC(=O)/C=C/c2ccc(O)c(OC)c2)ccc1O,IGF1R,"enzyme activity, inhibitor",1 µM,activity vs control,99%
CN(C(=O)c1ccccc1)c1cc(N(C)c2ccc3c(c2)CCc2ccc(C(=O)NCCN4CCOCC4)cc2C3=O)ccc1F,IGF1R,"cell-free assay, competition with immobilised ligand",1 µM,remaining binding,90%
O=C1Nc2ccc(Cl)cc2C1=Cc1cc(Cl)c(O)c(Cl)c1,IGF1R,cell-free assay,0.5 µM,remaining signal,98.3%
CS(=O)(=O)N1CCCC(NC(=O)[C@H](CCC2CCCCC2)NC(=O)c2ccc(CNc3ncnc4c3nnn4-c3ccccc3)cc2)C1 (stereo partly drawn),IGF1R,"cell-free assay, competition with immobilised ligand",0.1 µM,remaining binding,100%
CN(c1ncccc1CNc1nc(Nc2ccc3c(c2)CC(=O)N3)ncc1C(F)(F)F)S(C)(=O)=O,IGF1R,"enzyme activity, inhibitor",1 µM,inhibition,97.6%
